# Data: ChEMBL document CHEMBL5325427
# Active and inactive are the calls of the source. The rule behind the calls is not given here.
# Key:
# [1] = target: T1, Replicase polyprotein 1ab (Severe acute respiratory syndrome coronavirus 2, UniProt P0DTD1); experiment: Inhibition of recombinant SARS CoV-2 PL protease incubated for 2 hrs followed by substrate addition and measured after 1 hr by fluorescence based analysis
# SARS-CoV-2 [2] = experiment: Antiviral activity against SARS-CoV-2 NRC-03-nhCoV infected in african green monkey Vero E6 cells assessed as inhibition of viral growth pre-infected cells with virus for 1 hr followed by compound addition for 1 hr and measured after 72 hrs by crystal violet staining based analysis; type: functional, organism-based; conditions: Severe acute respiratory syndrome coronavirus 2, NRC-03-nhCoV, Vero C1008
# [3] = Selectivity index, ratio of CC50 for African green monkey Vero E6 cells to IC50 for antiviral activity against SARS-CoV-2 NRC-03-nhCoV infected in african green monkey Vero E6 cells; type: toxicity, cell-based, Vero C1008; conditions: read-out: Ratio CC50/IC50
# [4] = system: Middle East respiratory syndrome-related coronavirus; experiment: Antiviral activity against MERS-CoV NRCE-HKU270 infected in Vero E6 cells assessed as inhibition of viral growth; type: functional, organism-based; conditions: NRCE-HKU270, Vero C1008
# [5] = target: T1, Replicase polyprotein 1ab; experiment: Inhibition of recombinant SARS CoV-2 PL protease assessed as deubiquitination activity using ubiquitinated fluorogenic as substrate incubated for 2 hrs followed by substrate addition for 1 hr by synergy TM HTX microplate reader analysis
# SARS-CoV-2 [6] = experiment: Antiviral activity against SARS CoV-2 HCoV-19/Egypt/NRC-1/2020 infected in human Caco-2 cells assessed as reduction in viral ORFb1 RNA expression at 20 ug/ml pre-infected with virus for 1 hr followed by cell addition for 1 hr and measured after 1 to 12 hrs by RT-PCR analysis; type: functional, organism-based; conditions: Severe acute respiratory syndrome coronavirus 2, dose 20.0 µg/ml, time 3-14 hrs
# SARS-CoV-2 [7] = experiment: Antiviral activity against SARS CoV-2 HCoV-19/Egypt/NRC-1/2020 infected in human Caco-2 cells assessed as reduction in spike RNA expression at 20 ug/ml pre-infected with virus for 1 hr followed by cell addition for 1 hr and measured after 6 to 12 hrs by RT-PCR analysis; type: functional, organism-based; conditions: Severe acute respiratory syndrome coronavirus 2, dose 20.0 µg/ml, time 8-14 hrs
# SARS-CoV-2 [8] = experiment: Antiviral activity against SARS CoV-2 HCoV-19/Egypt/NRC-1/2020 infected in human Caco-2 cells assessed as inhibition of ORFb1 RNA at 20 ug/ml pre-infected with virus for 1 hr followed by cell addition for 1 hr and measured after 1 to 12 hrs by RT-PCR analysis relative to control; type: functional; conditions: Severe acute respiratory syndrome coronavirus 2, HCoV-19/Egypt/NRC-1/2020, Caco-2, time 3-14 hrs
# SARS-CoV-2 [9] = experiment: Antiviral activity against SARS CoV-2 infected in human Caco-2 cells assessed as reduction in INF-alpha expression at 20 ug/ml preincubated with cells for 24 hrs followed by viral infection and measured after 1 to 3 hrs by real-time PCR assay; type: functional, organism-based; conditions: Severe acute respiratory syndrome coronavirus 2, dose 20.0 µg/ml, time 25-28 hrs
# SARS-CoV-2 [10] = experiment: Antiviral activity against SARS CoV-2 infected in human Caco-2 cells assessed as reduction in IL-6 expression at 20 ug/ml preincubated with cells for 24 hrs followed by viral infection and measured after 3 to 12 hrs by real-time PCR assay; type: functional, organism-based; conditions: Severe acute respiratory syndrome coronavirus 2, dose 20.0 µg/ml, time lower 27.0 hrs, time upper […]
# [11] = Toxicity in Balb/c mouse assessed as change in histological variation in liver at 12.5 to 25 mg/kg by H and E staining based analysis; type: organism-based; conditions: in vivo, dose 12.5-25 mg/kg
# Outline: (§1)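 After the 14-day daily intraperitoneal dosing (12.5 or 25 mg/kg, female Balb/c), liver, kidney, spleen, heart and lung were fixed 24 h in 10% neutral-buffered formalin and paraffin-embedded. Sections of 4 μm were stained with H&E. Lesions were scored nil 0, mild 1, moderate 2, severe 3.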
# [12] = Toxicity in Balb/c mouse assessed as histological changes in liver by measuring toxicity score at 12.5 mg/kg by H and E staining based analysis; type: organism-based; conditions: in vivo; outline: as §1
# [13] = Toxicity in Balb/c mouse assessed as histological changes in kidney by measuring toxicity score at 12.5 to 25 mg/kg by H and E staining based analysis; type: organism-based; conditions: in vivo, dose 12.5-25 mg/kg; outline: as §1
# [14] = Toxicity in Balb/c mouse assessed as histological changes in heart by measuring toxicity score at 12.5 to 25 mg/kg by H and E staining based analysis; type: organism-based; conditions: in vivo, dose 12.5-25 mg/kg; outline: as §1
# [15] = Toxicity in Balb/c mouse assessed as reduction in platelet population at 25 mg/kg; type: organism-based; conditions: in vivo
# [16] = Toxicity in Balb/c mouse assessed as effect on ALT at 12.5 to 25 mg/kg; type: organism-based; conditions: in vivo, dose 12.5-25 mg/kg
# Outline: (§2)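 Female Balb/c mice were randomised to vehicle (0.5% DMSO in PBS) or 12.5 or 25 mg/kg intraperitoneally daily for 14 days, then followed 12 days after treatment. Body weight, haematology and blood chemistry were compared with vehicle controls; n = 3–5.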
# [17] = Toxicity in Balb/c mouse assessed as effect on albumin at 12.5 to 25 mg/kg; type: organism-based; conditions: in vivo, dose 12.5-25 mg/kg; outline: as §2
# SARS-CoV-2 [18] = experiment: Antiviral activity against SARS- CoV-2 infected in Vero E6 cells assessed as virucidal activity pretreated with cells for 24 hrs followed by viral infection for 1 hr and measured after 1 hr by plaque assay relative to control; type: functional, Severe acute respiratory syndrome coronavirus 2; conditions: time 26 hrs
smiles,measurement,setting,value
COc1ccc2[nH]c3c(c2c1)C[C@]1(OC)CC[C@H]2c4[nH]c5ccccc5c4CCN2[C@@H]1C3,IC50,[1],0.0912 µM
same,IC50,SARS-CoV-2 [2],12.1 µg/mL
same,selectivity ratio,[3],4.6
same,IC50,[4],6.21 µg/mL
same,IC50,[5],386 µM
same,Activity,SARS-CoV-2 [6],Active
same,Activity,SARS-CoV-2 [7],Active
same,inhibition at 20 µg/mL,SARS-CoV-2 [8],> 70%
same,Activity,SARS-CoV-2 [9],Active
same,Activity,SARS-CoV-2 [10],Active
same,Activity,[11],Non-Toxic
same,Activity,[12],0
same,Activity,[13],0
same,Activity,[14],0
same,Activity,[15],Non-Toxic
same,Activity,[16],Non-Toxic
same,Activity,[17],Non-Toxic
same,Activity,SARS-CoV-2 [18],>90%
